In the array DNA melting data of Ke et al. (doi:10.1101/2024.01.08.574731) one finds folding enthalpy and Tm data, which are given here for 76 sequences.

Series [1] in a line: folding enthalpy; higher = less favourable; fluorescence melt of hairpins on a sequencing array, two-state fit. Particulars: sodium 0.088 M. The method, boiled down:
(§1)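 Hairpins were imaged by Cy3 fluorescence on a sequenced MiSeq flow cell with annealed Cy3 and quencher oligos, in 50 mM Na-HEPES pH 8.0, 25 mM NaCl, in 2.5 °C steps up to 60 °C. Bootstrapped two-state fits of normalised signals gave melting temperature and folding enthalpy. Four replicates were combined by inverse variance, and fitted temperatures were raised by 9.35 °C to match UV melts.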

Series [2] in a line: melting temperature; fluorescence melt of hairpins on a sequencing array, two-state fit, raised by 9.35 °C to match UV melts. Particulars: sodium 0.088 M. Put shortly: as §1

With GATCACCATCGTGATC ((((((....)))))), the folding enthalpy in series [1] is -31.8 kcal/mol. Further, the Tm in series [2] was found to be 54.5 °C.
Consider GATCACCATTGTGATC ((((((....)))))), for which, in series [1], the folding enthalpy was -39.2 kcal/mol. Also, the Tm in series [2] is 56.3 °C.
On the same counts, the results for GATCACCCAGGTGATC ((((((....)))))) are -35.7 kcal/mol and 61.6 °C.
GATCACCCTGTGATC ((((((...)))))): the folding enthalpy in series [1] was -42.3 kcal/mol. In addition, in series [2], the Tm was determined as 59.3 °C.
For GATCACCGAAAGGTATC (((.(((....)))))), in series [1], the folding enthalpy is -15.8 kcal/mol. Also, the Tm in series [2] was 34.1 °C.
Take GATCACCGAAAGGTCATC (((.(((....))).))): the folding enthalpy in series [1] is -16.8 kcal/mol. Also, the Tm in series [2] turned out to be 32.5 °C.
The corresponding values for GATCACCGACGTGATC ((((((....)))))) are -32.5 kcal/mol and 54.5 °C.
On the same counts, the results for GATCACCGAGTGATC ((((((...)))))) are -34.9 kcal/mol and 55.4 °C.
The corresponding values for GATCACCGCGGTGATC ((((((....)))))) are -44.1 kcal/mol and 67.2 °C.
GATCACCGCTGTGATC ((((((....)))))): the folding enthalpy in series [1] is -36.3 kcal/mol. In addition, in series [2], the Tm is 57 °C.
On the same counts, the results for GATCACCGTTGTGATC ((((((....)))))) are -39.8 kcal/mol and 55.4 °C.
The corresponding values for GATCACCTATGTGATC ((((((....)))))) are -40.1 kcal/mol and 57.1 °C.
The corresponding values for GATCACGAAAGTGCAATC ((((((....)))..))) are -10 kcal/mol and 28.1 °C.
For GATCACGAAAGTGCGATC ((((((....)))..))), the folding enthalpy in series [1] is -16.3 kcal/mol. Besides, in series [2], the Tm came to 29.5 °C.
On the same counts, the results for GATCACGAAAGTGTGATC ((((((....)))..))) are -27 kcal/mol and 47.9 °C.
The corresponding values for GATCACGAGAGTGATC ((((((....)))))) are -28.4 kcal/mol and 67.8 °C.
On the same counts, the results for GATCACGAGGGTGATC ((((((....)))))) are -38.1 kcal/mol and 54.6 °C.
Regarding GATCACGCCTGTGATC ((((((....)))))), the folding enthalpy in series [1] is -49.5 kcal/mol. Moreover, the Tm in series [2] was 59.4 °C.
The corresponding values for GATCACGCGCGTGATC ((((((....)))))) are -62 kcal/mol and 62.7 °C.
Take GATCACGGGAGTGATC ((((((....)))))): the folding enthalpy in series [1] is -37.6 kcal/mol. Besides, the Tm in series [2] is 68.5 °C.
The corresponding values for GATCACGGTGTGATC ((((((...)))))) are -30.5 kcal/mol and 61.3 °C.
On to GATCACGGTTGTGATC ((((((....)))))), for which the folding enthalpy in series [1] was -31.2 kcal/mol. Moreover, the Tm in series [2] amounted to 61 °C.
On the same counts, the results for GATCACGTAGGTGATC ((((((....)))))) are -39 kcal/mol and 63.9 °C.
On the same counts, the results for GATCACGTATGTGATC ((((((....)))))) are -38.5 kcal/mol and 68.2 °C.
Consider GATCACGTCGTGATC ((((((...)))))), for which the folding enthalpy in series [1] is -40.5 kcal/mol. Besides, in series [2], the Tm turned out to be 61.1 °C.
The corresponding values for GATCACGTGGTGATC ((((((...)))))) are -46.3 kcal/mol and 56.5 °C.
For GATCACGTTGGTGATC ((((((....)))))), the folding enthalpy in series [1] was -37 kcal/mol. Also, the Tm in series [2] is 58.2 °C.
The corresponding values for GATCACGTTGTGATC ((((((...)))))) are -38.1 kcal/mol and 60.1 °C.
For the sequence GATCACTAAAGTGATC ((((((....)))))), in series [1], the folding enthalpy is -38.6 kcal/mol. In addition, the Tm in series [2] came to 54.5 °C.
Consider GATCACTACGTGATC ((((((...)))))), for which the folding enthalpy in series [1] is -39.7 kcal/mol. In addition, the Tm in series [2] was found to be 61.7 °C.
On the same counts, the results for GATCACTAGGGTGATC ((((((....)))))) are -41.7 kcal/mol and 57.3 °C.
As to GATCACTATGGTGATC ((((((....)))))), the folding enthalpy in series [1] was -41.5 kcal/mol. In addition, the Tm in series [2] amounted to 59 °C.
Turning to GATCACTATTGTGATC ((((((....)))))), the folding enthalpy in series [1] was -37.8 kcal/mol. In addition, the Tm in series [2] was determined as 58.3 °C.
On the same counts, the results for GATCACTCCGGTGATC ((((((....)))))) are -37.8 kcal/mol and 56.9 °C.
The corresponding values for GATCACTCGAGTGATC ((((((....)))))) are -39.9 kcal/mol and 59.4 °C.
As for GATCACTCGGGTGATC ((((((....)))))), in series [1], the folding enthalpy is -37.4 kcal/mol. The Tm in series [2] came out at 57.6 °C.
The corresponding values for GATCACTCGGTGATC ((((((...)))))) are -37.8 kcal/mol and 58.9 °C.
On the same counts, the results for GATCACTGCTGTGATC ((((((....)))))) are -38.2 kcal/mol and 57.1 °C.
On the same counts, the results for GATCACTGGCGTGATC ((((((....)))))) are -41.4 kcal/mol and 55.2 °C.
Consider GATCACTTAAGTGATC ((((((....)))))), for which, in series [1], the folding enthalpy was -38 kcal/mol. The Tm in series [2] worked out at 59.3 °C.
As to GATCACTTCGTGATC ((((((...)))))), in series [1], the folding enthalpy is -46.6 kcal/mol. In series [2], the Tm stood at 58.9 °C.
Take GATCACTTCTGTGATC ((((((....)))))): in series [1], the folding enthalpy is -38.4 kcal/mol. Further, the Tm in series [2] worked out at 58.9 °C.
The corresponding values for GATCAGAAAACTGATC ((((((....)))))) are -29.2 kcal/mol and 43.6 °C.
For the sequence GATCAGAACACTGATC ((((((....)))))), in series [1], the folding enthalpy is -32.1 kcal/mol. In addition, in series [2], the Tm is 48.5 °C.
Consider GATCAGAACGCTGATC ((((((....)))))), for which, in series [1], the folding enthalpy was -29.5 kcal/mol. Besides, the Tm in series [2] was found to be 47.3 °C.
On the same counts, the results for GATCAGAAGCCTGATC ((((((....)))))) are -31.7 kcal/mol and 47.1 °C.
The corresponding values for GATCAGAATACTGATC ((((((....)))))) are -39.2 kcal/mol and 47.4 °C.
The corresponding values for GATCAGAATTCTGATC ((((((....)))))) are -43.5 kcal/mol and 50.4 °C.
As for GATCAGACAACTGATC ((((((....)))))), the folding enthalpy in series [1] was -32.3 kcal/mol. Besides, the Tm in series [2] is 45.9 °C.
On the same counts, the results for GATCAGACACCTGATC ((((((....)))))) are -34.1 kcal/mol and 47.1 °C.
Turning to GATCAGACGACTGATC ((((((....)))))), the folding enthalpy in series [1] was -39.2 kcal/mol. Also, in series [2], the Tm was found to be 47.5 °C.
On the same counts, the results for GATCAGACTACTGATC ((((((....)))))) are -33 kcal/mol and 49.1 °C.
On the same counts, the results for GATCAGAGAGCTGATC ((((((....)))))) are -31 kcal/mol and 46.2 °C.
The corresponding values for GATCAGAGCACTGATC ((((((....)))))) are -36.5 kcal/mol and 49.3 °C.
Consider GATCAGAGTTCTGATC ((((((....)))))), for which, in series [1], the folding enthalpy was -36.6 kcal/mol. For the same sequence, in series [2], the Tm was determined as 50.5 °C.
On the same counts, the results for GATCAGATGACTGATC ((((((....)))))) are -35.3 kcal/mol and 47.8 °C.
On the same counts, the results for GATCAGATGTCTGATC ((((((....)))))) are -41.8 kcal/mol and 49.7 °C.
On the same counts, the results for GATCAGATTTCTGATC ((((((....)))))) are -41 kcal/mol and 52.9 °C.
On to GATCAGCACACTGATC ((((((....)))))), for which, in series [1], the folding enthalpy was -32.3 kcal/mol. For the same sequence, the Tm in series [2] amounted to 53.4 °C.
The corresponding values for GATCAGCACTCTGATC ((((((....)))))) are -30.8 kcal/mol and 49.9 °C.
Turning to GATCAGCAGTCTGATC ((((((....)))))), in series [1], the folding enthalpy was -34.4 kcal/mol. Besides, the Tm in series [2] was 48.8 °C.
The corresponding values for GATCAGCCACCTGATC ((((((....)))))) are -33.8 kcal/mol and 49.6 °C.
In the case of GATCAGCCCCCTGATC ((((((....)))))), in series [1], the folding enthalpy was -36.2 kcal/mol. Also, the Tm in series [2] was determined as 48.2 °C.
As for GATCAGCCGCCTGATC ((((((....)))))), the folding enthalpy in series [1] is -32.5 kcal/mol. Besides, the Tm in series [2] came out at 50.5 °C.
On the same counts, the results for GATCAGCCGCTGATC ((((((...)))))) are -41 kcal/mol and 48.7 °C.
On the same counts, the results for GATCAGCCGTCTGATC ((((((....)))))) are -43.6 kcal/mol and 51.6 °C.
On the same counts, the results for GATCAGCGCCCTGATC ((((((....)))))) are -39.5 kcal/mol and 49 °C.
On to GATCAGCGCTCTGATC ((((((....)))))), for which, in series [1], the folding enthalpy is -33.9 kcal/mol. For the same sequence, the Tm in series [2] is 50.4 °C.
The corresponding values for GATCAGCGGACTGATC ((((((....)))))) are -33.9 kcal/mol and 50.3 °C.
On the same counts, the results for GATCAGCGGGCTGATC ((((((....)))))) are -38.8 kcal/mol and 63.8 °C.
On the same counts, the results for GATCAGCTATCTGATC ((((((....)))))) are -34.7 kcal/mol and 49.3 °C.
On to GATCAGCTCACTGATC ((((((....)))))), for which the folding enthalpy in series [1] is -31.9 kcal/mol. Moreover, the Tm in series [2] came to 52.2 °C.
On the same counts, the results for GATCAGCTCCCTGATC ((((((....)))))) are -32.3 kcal/mol and 49.1 °C.
The corresponding values for GATCAGCTCTCTGATC ((((((....)))))) are -36.9 kcal/mol and 49.3 °C.
On the same counts, the results for GATCAGCTGACTGATC ((((((....)))))) are -37.6 kcal/mol and 51.5 °C.
In the case of GATCAGCTTGCTGATC ((((((....)))))), in series [1], the folding enthalpy was -47.5 kcal/mol. Moreover, the Tm in series [2] was found to be 68.8 °C.
